Data: paper PMC3835729 (Biochemistry, 2013)
pKd, pKi: −log10 of the molar value.

Legend:
[1] = biological target: T1, human histidine triad nucleotide binding protein 1 (hHint1) (Homo sapiens, UniProt P49773); test: stopped-flow fluorescence, burst; assay type: biochemical; conditions: 20 mM HEPES, 1 mM MgCl2, pH 7.2, 25 °C; pre-steady state
Summary of the method: (§1)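 Recombinant WT human Hint1 (E. coli BB2, AMP-agarose, desalted) was loaded at 5 μM in one syringe, with substrate in 20 mM HEPES, 1 mM MgCl2, pH 7.2 in the other. Substrate was phosphoramidate (5-60 μM) or acyl adenylate (5-40 μM). Equal volumes were mixed at 25°C. Fluorescence used excitation at 280 nm and a 320 nm cutoff. The burst rate came from a single exponential plus linear term, and Kadenylyl from a nonlinear fit versus [S]. Six experiments were averaged.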

[2] = biological target: T1, human histidine triad nucleotide binding protein 1 (hHint1); test: stopped-flow catalytic trapping with TpAd; assay type: biochemical
Summary of the method: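 Wild-type human Hint1, expressed in E. coli hinT-disrupted strain BB2 and purified on AMP-agarose, at 5 μM in one stopped-flow syringe. It was pre-incubated 10 min with the test compound (0-5000 μM) and then mixed with the tryptamine-releasing phosphoramidate substrate (40 μM). Indole fluorescence was read with excitation at 280 nm through a 320 nm cutoff filter. Test-compound absorbance was kept within 5%.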

[3] = biological target: T1, human histidine triad nucleotide binding protein 1 (hHint1); test: tryptophan fluorescence titration
[4] = biological target: T1, human histidine triad nucleotide binding protein 1 (hHint1); test: stopped-flow fluorescence, burst; assay type: biochemical; conditions: 20 mM HEPES, 1 mM MgCl2, pH 7.2, 25 °C; pre-steady state; remark: listed apart in the source
Summary of the method: as §1

T1 sequence (P49773 2-126): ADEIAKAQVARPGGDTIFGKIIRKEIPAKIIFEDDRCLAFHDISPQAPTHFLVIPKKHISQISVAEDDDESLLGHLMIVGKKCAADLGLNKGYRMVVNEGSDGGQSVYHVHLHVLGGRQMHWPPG

Nc1ncnc2c1ncn2[C@@H]1O[C@H](COP(=O)(O)OC(=O)CCc2c[nH]c3ccccc23)[C@@H](O)[C@H]1O [AIPA]
K^adenylyl [1]: 5 ± 1 µM

Nc1ncnc2c1ncn2[C@@H]1O[C@H](COP(=O)(O)O)[C@@H](O)[C@H]1O [AMP]
pKi [2]: ~3.70 | pKd [3]: 3.70

Nc1ncnc2c1ncn2[C@@H]1O[C@H](COP(=O)(O)NCCc2c[nH]c3ccccc23)[C@@H](O)[C@H]1O [TpAd]
K^adenylyl [4]: 13 ± 2 µM
